Experimental findings from ChEMBL document CHEMBL4725492, “Dioxane-Linked Amide Derivatives as Novel Bacterial Topoisomerase Inhibitors against Gram-Positive Staphylococcus aureus” (ACS Med Chem Lett, 2020) are described below.

pIC50: −log10 of the molar value. Converted amounts (≈) assume the structure as drawn. The source made the active and inactive calls. No cut-off for these calls is given here. Where only a bound is given, the exact number is not on record here.

For data set [1], the target named is T1, DNA gyrase (Staphylococcus aureus) (UniProt P0A0K8+P20831). The data set is described as follows: Inhibition of Staphylococcus aureus DNA gyrase assessed as double-strand break at 100 uM using relaxed pBR322 as substrate by ethidium bromide-based gel electrophoresis. Type of data set: protein-complex assay. Summed up:
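Gyrase-mediated DNA cleavage reactions with test agent across 0.1–100 μM. Products were resolved on ethidium-stained gels into negatively supercoiled, nicked and linear forms. DSBs were taken as percent of total lane fluorescence in the linear band, correcting for the different emission of supercoiled versus linear and nicked DNA. Cleavage in enzyme-only controls was subtracted.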

Data set [2] addresses T1, DNA gyrase (Staphylococcus aureus). Kind of data set: Inhibition of Staphylococcus aureus DNA gyrase assessed as double-strand break at 100 to 200 uM using relaxed pBR322 as substrate by ethidium bromide-based gel electrophoresis. Format: protein-complex assay. As to conditions: dose microM 100-200. Summed up: (§1)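 S. aureus gyrase-mediated DNA cleavage: compound was incubated with enzyme and DNA, and products were resolved on an ethidium-stained gel into negatively supercoiled, nicked (single-strand break) and linear (double-strand break) forms. Lane fluorescence was corrected for differential band emission. Percent of each form was calculated, and enzyme-only cleavage was subtracted. Concentrations spanned 0.1 nM–200 μM, with a 20 μM single-point screen. Results are mean ± SD or range.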

The target is the same in data set [3]. Kind of data set: Inhibition of Staphylococcus aureus DNA gyrase assessed as single-strand break at 100 to 200 uM using relaxed pBR322 as substrate by ethidium bromide-based gel electrophoresis. Type of data set: protein-complex assay. The following applies: dose microM 100-200. Summed up:
as §1

Another data set relates to K562. The data set is described as follows: Growth inhibition of human K562 cells incubated for 48 hrs by sulforhodamine B assay. Format: functional. On the technique in general: In SRB staining, fixed cells bind dye roughly in proportion to their protein.
Data set [4] concerns Staphylococcus aureus. Kind of data set: Antibacterial activity against Staphylococcus aureus ATCC 29213 by CLSI based agar dilution method. Format: functional. A general note: In agar dilution the substance is mixed into plates at graded concentrations.
Data set [5] deals with Voltage-gated inwardly rectifying potassium channel KCNH2 (Homo sapiens, UniProt Q12809). The data set is described as follows: Inhibition of human ERG. As to conditions: for INH: human.
For data set [6], the system named is Staphylococcus aureus. Kind of data set: Antibacterial activity against Staphylococcus aureus 3527 by CLSI based agar dilution method. Format: functional.
Data set [7] is described as follows: Growth inhibition of human K/VP.5 cells incubated for 48 hrs by sulforhodamine B assay. Format: functional.
Data set [8] has as its target T2, DNA topoisomerase 2-alpha (Homo sapiens, UniProt P11388). The data set is described as follows: Inhibition of human topoisomerase 2alpha relative to control. Summed up: (§2)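 Human topoisomerase IIα decatenation activity was tested at a single concentration of 100 μM and reported as percent inhibition.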
The target of a further data set is DNA gyrase (Staphylococcus aureus, UniProt P0A0K8+P20831). Kind of data set: Inhibition of Staphylococcus aureus DNA gyrase using relaxed pBR322 as substrate by gel electrophoresis. Type of data set: protein-complex assay.
The target in data set [9] is T1, DNA gyrase (Staphylococcus aureus). Kind of data set: Inhibition of Staphylococcus aureus DNA gyrase assessed as single-strand break using relaxed pBR322 as substrate by ethidium bromide-based gel electrophoresis. Format: protein-complex assay. Summed up: as §1
In data set [10] the test system is Staphylococcus aureus. Kind of data set: Antibacterial activity against Staphylococcus aureus D83N by CLSI based agar dilution method. Format: functional.
Data set [11] addresses T1, DNA gyrase (Staphylococcus aureus). The data set is described as follows: Inhibition of Staphylococcus aureus DNA gyrase assessed as double-strand break using relaxed pBR322 as substrate by ethidium bromide-based gel electrophoresis. Format: protein-complex assay. The following applies: dose microM 0.0001-20. Summed up: as §1
Data set [12] has as its system Staphylococcus aureus. Kind of data set: Antibacterial activity against Staphylococcus aureus USA300 by CLSI based agar dilution method. Type of data set: functional.
Data set [13] addresses Topoisomerase IV (Staphylococcus aureus, UniProt P0C1S7+P0C1U9). Kind of data set: (§3) Inhibition of Staphylococcus aureus topoisomerase-4 assessed as reduction in decatenation of kinetoplast DNA agarose gel electrophoresis method. Type of data set: protein-complex assay.
Data set [14] addresses T1, DNA gyrase (Staphylococcus aureus). The data set is described as follows: Inhibition of Staphylococcus aureus DNA gyrase assessed as single-strand break at 20 uM using relaxed pBR322 as substrate by ethidium bromide-based gel electrophoresis. Type of data set: protein-complex assay. Summed up:
as §1

Data set [15] shares this target. The data set is described as follows: Inhibition of Staphylococcus aureus DNA gyrase assessed as double-strand break at 20 uM using relaxed pBR322 as substrate by ethidium bromide-based gel electrophoresis. Format: protein-complex assay. The gist of the method:
as §1

Data set [16] addresses Topoisomerase IV (Staphylococcus aureus, UniProt P0C1U9+P0C1S7). The data set is described as §3. Format: protein-complex assay.
Data set [17] deals with T2, DNA topoisomerase 2-alpha. Kind of data set: Inhibition of human topoisomerase 2alpha. The gist of the method: as §2
The target in data set [18] is T1, DNA gyrase (Staphylococcus aureus). Kind of data set: Inhibition of Staphylococcus aureus DNA gyrase assessed as double-strand break at upto 100 uM using relaxed pBR322 as substrate by ethidium bromide-based gel electrophoresis. As to conditions: dose microM <=100. Type of data set: protein-complex assay. Summed up:
as §1

For `O=C(O)c1cn(C2CC2)c2cc(N3CCNCC3)c(F)cc2c1=O`, the inhibition result in data set [1] is “Active”.
Regarding `O=c1ccc2ncc(=O)n3c2n1C[C@H]3CN1CCC(NCc2cc3c(cn2)OCCC3)CC1`, the inhibition entry in data set [2] is “inactive”. Also, the inhibition entry in [3] was “Active”.
Regarding `COc1ccc2nccc(CC[C@H]3OC[C@H](NC(=O)c4ccc5c(c4)NC(=O)CS5)CO3)c2c1`, the INH was greater than 200 µM in the data set on K562, greater than 30 µM in data set [5] and greater than 200 µM in data set [7]. Further, the minimum inhibitory concentration (MIC) – broadly, the lowest concentration that inhibits growth of the organism – in the data set on Staphylococcus aureus [4] was 0.03 µg/mL (≈ 0.0626 µM); in the data set with Staphylococcus aureus [6] it was no more than 0.125 µg/mL; with Staphylococcus aureus [10], greater than 64 µg/mL; against Staphylococcus aureus [12] it was no more than 0.125 µg/mL. For the same compound, the “inhibition (INH)” value in data set [8] is listed as 37%. Also, the pIC50 – broadly, −log10 of the IC50, conventionally taken in molar units – against DNA gyrase is 6.89; on Topoisomerase IV [13] it was 6.15. Also, the inhibition entry in data set [9] and in data set [11] was “Dose-dependent effect” in each case.
Turning to `COc1ccc2nccc(CC[C@H]3OC[C@H](NC(=O)c4ccc(Cl)cc4)CO3)c2c1`, the INH was found to be 10 µM with K562, 11 µM in data set [5] and 11 µM in [7]. Further, the MIC against Staphylococcus aureus [4] is 1 µg/mL (≈ 2.34 µM); against Staphylococcus aureus [6], 2 µg/mL (≈ 4.68 µM); with Staphylococcus aureus [10] it was greater than 32 µg/mL; with Staphylococcus aureus [12], 1 µg/mL (≈ 2.34 µM). On DNA gyrase, this compound gave a pIC50 of 6.21. Moreover, in [14], the inhibition result was “Active”. Also, the inhibition entry in [15] is “inactive”. Also, the IC50 result at Topoisomerase IV [16] was “Not Active”. Further, the “inhibition (INH)” value in data set [17] is “Not Active”.
For the compound `COc1ccc2nccc(CC[C@H]3OC[C@H](NC(=O)c4ccc(OC(F)(F)F)cc4)CO3)c2c1`, the INH is 11 µM in the data set with K562, greater than 10 µM in data set [5] and 9 µM in data set [7]. Moreover, the MIC was 0.5 µg/mL (≈ 1.05 µM) in the data set with Staphylococcus aureus [4], 2 µg/mL (≈ 4.2 µM) against Staphylococcus aureus [6], greater than 32 µg/mL against Staphylococcus aureus [10] and 1 µg/mL (≈ 2.1 µM) in the data set on Staphylococcus aureus [12]. The same compound had a pIC50 against DNA gyrase of 5.85. For the same compound, the inhibition result in [14] is “Active”. Moreover, the inhibition result in data set [15] is “inactive”. On Topoisomerase IV [16], the IC50 entry is recorded as “Not Active”. Further, in [17], the “inhibition (INH)” value was “Not Active”.
Consider `COc1ccc2nccc(CC[C@H]3OC[C@H](NC(=O)c4ccc5c(c4)OCCO5)CO3)c2c1`, for which the minimum inhibitory concentration (MIC) in the data set with Staphylococcus aureus [4] was 1 µg/mL (≈ 2.22 µM); with Staphylococcus aureus [6], 0.5 µg/mL (≈ 1.11 µM); against Staphylococcus aureus [10], greater than 32 µg/mL; against Staphylococcus aureus [12] it was 1 µg/mL (≈ 2.22 µM). The pIC50 in [5] was less than 4.00; on DNA gyrase, 5.43; on Topoisomerase IV [13], less than 3.70. In data set [9], the inhibition entry is “Dose-dependent effect”. For the same compound, the inhibition entry in data set [18] and in [15] was “inactive” throughout. Besides, in data set [14], the inhibition entry was “Active”.
